Source: ChEMBL document CHEMBL1129495, “Highly selective bradykinin agonists and antagonists with replacement of proline residues by N-methyl-D- and L-phenylalanine” (J Med Chem, 1996)
Square brackets hold non-standard residues; d marks the D form. Peptide text beside a SMILES is read from it. Phe(4-guanidino) = N=C(N)Nc1ccc(C[C@H](N)C(=O)O)cc1; 2Thi = N[C@@H](Cc1cccs1)C(=O)O; Aib = CC(C)(N)C(=O)O

What was measured:
[1] = Inhibitory activity against low affinity binding site of Bradykinin receptor in guinea pig ileum; format: tissue-based; conditions: Cavia porcellus
Summary of the method: (§1)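 Fresh rat myometrial or guinea pig ileum membranes (0.3–0.5 mg protein) incubated 30 min at 4 °C with 0.05 nM [3H]BK and increasing peptide concentrations. Buffer: 25 mM TES pH 6.8, 1 µM captopril, 1 mM DTE, bacitracin, BSA. Samples filtered on PEI-treated GF/C and counted. High- and low-affinity IC50s from Tobler–Engel analysis; duplicates.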

[2] = Inhibitory activity against high affinity binding site of Bradykinin receptor in rat uterus membrane was reported.; format: cell membranes; summary of the method: as §1
[3] = Inhibitory activity against low affinity binding site of Bradykinin receptor in rat uterus membrane was reported.; format: cell membranes; summary of the method: as §1
Cavia porcellus [4] = species on record: Cavia porcellus; assay: Antagonistic activity was evaluated in Guinea pig ileum assay.; format: functional; set-up: scale not given: the % may be the effect or the level left
Summary of the method: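 Guinea pig terminal ileum in Tyrode at 37 °C under 0.5 g tension, isotonic recording. Analog added 5 min before a cumulative BK dose–response curve (maximum at 0.3 µM BK). pA2 is the negative log of the antagonist concentration that reduces the effect of a double BK dose to that of a single dose. Means of 3–7 determinations.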

Cavia porcellus [5] = species on record: Cavia porcellus; assay: Antagonistic activity was evaluated in Guinea pig lung strip assay.; format: functional; set-up: scale not given: the % may be the effect or the level left
Summary of the method: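 Lower-lobe lung strips (2–3 mm) from guinea pigs (400–600 g) in Krebs–Henseleit at 37 °C under 1 g load, with isometric tension recorded. After 1 h equilibration, peptide was given 5 min before an ED50 dose of BK. Cumulative BK curves covered 0.01–10 µM. pA2 by the van Rossum method.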

Rattus norvegicus [6] = species on record: Rattus norvegicus; assay: Agonistic activity was evaluated in Estrus Rat Uterus Assay; format: functional
Summary of the method: (§2)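 Uteri from female Wistar rats (180–200 g) given diethylstilbestrol 100 µg/kg sc 16 h before use. Distal horns held in de Jalon solution at 28 °C under 0.5 g resting tension, with isotonic contractions recorded. BK was dosed every 4 min and left in the bath 45 s. Agonist activity by Schild 4-point method, expressed as percent of BK activity.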

[7] = Selectivity for rat uterus is expressed as the ratio RUT/GPI; format: functional
Summary of the method: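 Ratio of agonist activity (percent of BK) in estrus rat uterus to that in guinea pig ileum, both from isotonic contraction assays using the Schild 4-point method.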

Cavia porcellus [8] = species on record: Cavia porcellus; assay: Agonistic activity against selectivity for smooth muscle contraction in guinea pig ileum.; format: functional, Muscle tissue
Summary of the method: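 Isolated terminal ileum (1.5 cm) from guinea pigs fasted 16 h, in Tyrode at 37 °C. Isotonic contractions recorded under 0.5 g resting tension. Agonist activity measured by Schild 4-point method against BK doses of 1 and 2 nM, expressed as percent of BK activity.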

Rattus norvegicus [9] = species on record: Rattus norvegicus; assay: Agonistic activity against selectivity for smooth muscle contraction in rat uterus.; format: functional, Muscle tissue; summary of the method: as §2

| IC50 [1] [nM] | IC50 [2] [nM] | IC50 [3] [nM] | Compound | Activity (Cavia porcellus [4]) [%] | Activity (Cavia porcellus [5]) [%] | Activity (Rattus norvegicus [6]) [%] | Ratio [7] | Activity (Cavia porcellus [8]) [%] | Activity (Rattus norvegicus [9]) [%] |
| --- | --- | --- | --- | --- | --- | --- | --- | --- | --- |
| 1400 | 0.3 | 57 | CN(C(=O)[C@@H]1CCCN1C(=O)[C@@H](N)CCCN=C(N)N)[C@H](Cc1ccccc1)C(=O)NCC(=O)N[C@@H](Cc1ccccc1)C(=O)N[C@@H](CO)C(=O)N1CCC[C@H]1C(=O)N[C@@H](Cc1ccccc1)C(=O)N[C@@H](CCCN=C(N)N)C(=O)O | 0.03 | 0.03 | 0.02 |  |  |  |
|  |  |  | CN(C(=O)[C@H](CO)NC(=O)[C@H](Cc1ccccc1)N(C)C(=O)CNC(=O)[C@@H]1C[C@@H](O)CN1C(=O)[C@@H]1CCCN1C(=O)[C@H](CCCN=C(N)N)NC(=O)[C@H](N)CCCN=C(N)N)[C@H](Cc1ccccc1)C(=O)N(C)[C@@H](Cc1ccccc1)C(=O)N[C@@H](CCCN=C(N)N)C(=O)O | 0.005 | 0.5 | 15 | 3000 |  |  |
|  |  |  | NC(N)=NCCC[C@@H](N)C(=O)N[C@@H](CCCN=C(N)N)C(=O)N1CCC[C@H]1C(=O)N1C[C@H](O)C[C@H]1C(=O)NCC(=O)N[C@@H](Cc1cccs1)C(=O)N[C@@H](CO)C(=O)N1CCC[C@H]1C(=O)N[C@@H](Cc1cccs1)C(=O)N[C@@H](CCCN=C(N)N)C(=O)O |  |  |  | 30 | 7 | 237 |
|  |  |  | CC(C)(NC(=O)[C@@H](Cc1c[nH]c2ccccc12)NC(=O)[C@H](Cc1ccccc1)NC(=O)CNC(=O)[C@@H]1CCCN1C(=O)[C@@H]1CCCN1C(=O)[C@@H](N)CCCN=C(N)N)C(=O)N[C@@H](Cc1ccccc1)C(=O)N[C@@H](CCCN=C(N)N)C(=O)O |  |  |  | 0.442 | 226 | 100 |
|  |  |  | CC(C)(NC(=O)[C@@H](Cc1ccccc1)NC(=O)[C@H](Cc1ccccc1)NC(=O)CNC(=O)[C@@H]1CCCN1C(=O)[C@@H]1CCCN1C(=O)[C@@H](N)CCCN=C(N)N)C(=O)N[C@@H](Cc1ccccc1)C(=O)N[C@@H](CCCN=C(N)N)C(=O)O |  |  |  | 0.291 | 426 | 124 |
|  |  |  | NC(N)=NCCC[C@H](NC(=O)[C@H](Cc1ccccc1)NC(=O)[C@@H](Cc1ccccc1)NC(=O)CNC(=O)[C@H](Cc1ccccc1)NC(=O)CNC(=O)[C@@H]1CCCN1C(=O)[C@@H]1CCCN1C(=O)[C@@H](N)CCCN=C(N)N)C(=O)O |  |  |  | 100 | 0.3 | 31 |
|  |  |  | CN(C(=O)[C@H](CO)NC(=O)[C@H](Cc1cccs1)NC(=O)CNC(=O)[C@@H]1C[C@@H](O)CN1C(=O)[C@@H]1CCCN1C(=O)[C@H](CCCN=C(N)N)NC(=O)[C@H](N)CCCN=C(N)N)[C@H](Cc1ccccc1)C(=O)N[C@@H](Cc1ccccc1)C(=O)N[C@@H](CCCN=C(N)N)C(=O)O | 0.006 | 0.04 | 86 | 10000 |  |  |
|  |  |  | CC[C@@H](C)[C@@H](N)C(=O)N[C@@H](CO)C(=O)N[C@@H](CCCN=C(N)N)C(=O)N1CCC[C@H]1C(=O)N1CCC[C@H]1C(=O)NCC(=O)N[C@@H](Cc1ccccc1)C(=O)N[C@@H](CO)C(=O)N1CCC[C@H]1C(=O)N[C@@H](Cc1ccccc1)C(=O)N[C@@H](CCCN=C(N)N)C(=O)O |  |  |  | 25 | 11 | 271 |
| 1 |  | 33 | CN(C(=O)[C@H](CO)NC(=O)[C@H](Cc1ccccc1)NC(=O)CNC(=O)[C@@H]1CCCN1C(=O)[C@@H]1CCCN1C(=O)[C@H](CCCN=C(N)N)NC(=O)[C@H](N)CCCN=C(N)N)[C@@H](Cc1ccccc1)C(=O)N[C@@H](Cc1ccccc1)C(=O)N[C@@H](CCCN=C(N)N)C(=O)O [listing 1 of 2 here] |  |  |  |  |  |  |
|  |  |  | CN(C(=O)[C@H](CO)NC(=O)[C@H](Cc1ccccc1)NC(=O)CNC(=O)[C@@H]1CCCN1C(=O)[C@@H]1CCCN1C(=O)[C@H](CCCN=C(N)N)NC(=O)[C@H](N)CCCN=C(N)N)[C@@H](Cc1ccccc1)C(=O)N[C@@H](Cc1ccccc1)C(=O)N[C@@H](CCCN=C(N)N)C(=O)O [listing 2 of 2 here] | 0.07 | 0.08 | 0.5 |  |  |  |
| 33 | 0.33 | 18 | CN(C(=O)[C@H](CO)NC(=O)[C@H](Cc1ccccc1)NC(=O)CNC(=O)[C@@H]1C[C@@H](O)CN1C(=O)[C@@H]1CCCN1C(=O)[C@H](CCCN=C(N)N)NC(=O)[C@H](N)CCCN=C(N)N)[C@H](Cc1ccccc1)C(=O)N(C)[C@@H](Cc1ccccc1)C(=O)N[C@@H](CCCN=C(N)N)C(=O)O [listing 1 of 2 here] |  |  |  |  |  |  |
|  |  |  | CN(C(=O)[C@H](CO)NC(=O)[C@H](Cc1ccccc1)NC(=O)CNC(=O)[C@@H]1C[C@@H](O)CN1C(=O)[C@@H]1CCCN1C(=O)[C@H](CCCN=C(N)N)NC(=O)[C@H](N)CCCN=C(N)N)[C@H](Cc1ccccc1)C(=O)N(C)[C@@H](Cc1ccccc1)C(=O)N[C@@H](CCCN=C(N)N)C(=O)O [listing 2 of 2 here] | 0.01 | 0.45 | 40 | 4000 |  |  |
| 700 |  | 500 | CN(C(=O)[C@H](CO)NC(=O)[C@H](Cc1ccccc1)NC(=O)CNC(=O)[C@@H]1CCCN1C(=O)[C@@H]1CCCN1C(=O)[C@@H](N)CCCN=C(N)N)[C@@H](Cc1ccccc1)C(=O)N[C@@H](Cc1ccccc1)C(=O)N[C@@H](CCCN=C(N)N)C(=O)O | 0.03 | 0.1 | 0.2 |  |  |  |
|  |  |  | NC(N)=NCCC[C@H](NC(=O)[C@H](Cc1cccs1)NC(=O)[C@@H]1CCCN1C(=O)[C@H](CO)NC(=O)[C@H](Cc1ccccc1)NC(=O)CNC(=O)[C@@H]1CCCN1C(=O)[C@@H]1CCCN1C(=O)[C@@H](N)CCCN=C(N)N)C(=O)O (H-RPPGFSP[2Thi]R-OH) |  |  |  | 13 | 40 | 500 |
|  |  |  | CC(C)(NC(=O)[C@H](CO)NC(=O)[C@H](Cc1ccccc1)NC(=O)CNC(=O)[C@@H]1CCCN1C(=O)[C@@H]1CCCN1C(=O)[C@@H](N)CCCN=C(N)N)C(=O)N[C@@H](Cc1ccccc1)C(=O)N[C@@H](CCCN=C(N)N)C(=O)O (H-RPPGFS[Aib]FR-OH) |  |  |  | 0.13 | 418 | 55 |
|  |  |  | NC(N)=NCCC[C@H](NC(=O)[C@H](Cc1cccs1)NC(=O)[C@@H]1CCCN1C(=O)[C@H](CO)NC(=O)[C@H](Cc1cccs1)NC(=O)CNC(=O)[C@@H]1CCCN1C(=O)[C@@H]1CCCN1C(=O)[C@@H](N)CCCN=C(N)N)C(=O)O (H-RPPG[2Thi]SP[2Thi]R-OH) |  |  |  | 5 | 200 | 1000 |
|  |  |  | N=C(N)Nc1ccc(C[C@H](NC(=O)[C@H](Cc2ccccc2)NC(=O)[C@@H]2CCCN2C(=O)[C@H](CO)NC(=O)[C@H](Cc2ccccc2)NC(=O)CNC(=O)[C@@H]2CCCN2C(=O)[C@@H]2CCCN2C(=O)[C@@H](N)Cc2ccc(NC(=N)N)cc2)C(=O)O)cc1 (H-[Phe(4-guanidino)]PPGFSPF[Phe(4-guanidino)]-OH) |  |  |  | 0.001 | 2 | 0.001 |
|  |  |  | CC(C)(NC(=O)[C@@H](Cc1ccc(Cl)cc1)NC(=O)C(Cc1ccccc1)NC(=O)CNC(=O)[C@@H]1CCCN1C(=O)[C@@H]1CCCN1C(=O)[C@@H](N)CCCN=C(N)N)C(=O)NC(Cc1ccccc1)C(=O)N[C@@H](CCCN=C(N)N)C(=O)O (stereo in doubt) |  |  |  | 0.3 | 321 | 97 |
|  |  |  | H-RPPGFSPFK-OH |  |  |  | 0.01 | 20 | 0.2 |
